Assay outcomes (PubChem)
GPR7 antagonist – GPR7 receptor antagonists, primary screen, cell-based, fluorescence, single concentration; GPR7-expressing cells, fluorescence antagonist assay; inhibition, % at 4.4 µM; 290,000 tested, 1.1% active; AID 1861, 2009; in the data active means inhibition above about 16%, passing the limit was not always enough;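 further: cells stimulated with the agonist NPW; 0% = agonist with vehicle and 100% = vehicle without agonist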
Target sequence (P48145 whole entry, looked up): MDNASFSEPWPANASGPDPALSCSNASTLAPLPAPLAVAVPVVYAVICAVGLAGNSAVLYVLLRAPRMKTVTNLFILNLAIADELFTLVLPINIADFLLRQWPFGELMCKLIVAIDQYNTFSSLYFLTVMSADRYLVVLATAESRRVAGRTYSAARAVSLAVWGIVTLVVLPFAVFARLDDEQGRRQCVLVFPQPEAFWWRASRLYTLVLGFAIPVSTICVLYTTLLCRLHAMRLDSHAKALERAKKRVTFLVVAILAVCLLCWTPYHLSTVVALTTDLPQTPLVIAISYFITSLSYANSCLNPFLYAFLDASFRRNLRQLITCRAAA
zfTRPN1 agonist – zebrafish TRPN1 channel agonists, primary screen, cell-based, HEK293, calcium fluorescence | AID 1424, 2008 | 220,000 tested, 0.18% active | activation, % at 3 µM | HEK293 zebrafish TRPN1-YFP, Fluo-8 calcium fluorescence; 100% = response to 87 µM carbachol;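 active means activation above its plate's cutoff, the mean activation of test wells on that plate plus 3 SD, cut at about 19% in these data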;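 further: 0% = DMSO alone and 100% = 87 µM carbachol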
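System: zebrafish TRPN1-YFP in HEK293 cells / Dosing: 3 µM single point / Timing: dye loading 1 h at 37 °C, then 30 min room temperature / Signal: Fluo-8 calcium fluorescence, excitation 470-495 nm, emission 515-575 nm / Read-out basis: percent activation from peak over basal fluorescence ratio, control-normalized / Control set: high carbachol 87 µM, low DMSO alone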
CRFR2-BP antag – antagonists of CRF-BP/CRF-R2 complex, primary screen, cell-based, HEK293, calcium dye fluorescence, uHTS; CRF-induced calcium fluorescence; 350,000 tested, 0.59% active; inhibition, % at 11.8 µM; AID 588475, 2011;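 active means inhibition of the ligand-induced calcium signal above about 50% at the single tested concentration, limit read from the data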
CRFR2-BP ag – agonists of CRF-BP/CRF-R2 complex, primary screen, cell-based, HEK293, calcium dye fluorescence, uHTS; AID 588473, 2011; activation, % at 13.2 µM; CRF-binding protein / CRF receptor 2 complex (human); 350,000 tested, 0.46% active; calcium dye fluorescence (FLIPR); percent of saturating CRF peptide response;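 active means activation of at least 50%, plus an integration ratio under a set limit after plate pattern correction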;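 further: plate controls were neutral control wells without compound for no effect and CRF at EC100 for full effect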
TRPML3 ag – human TRPML3 channel agonists, primary screen, cell-based, HEK293 TRPML3-YFP, Fluo-8 calcium fluorescence, 3 µM; 100% = the carbachol control signal; activation, % at 3 µM; AID 1448, 2008; Mucolipin-3 (Homo sapiens), Q8TDD5; 220,000 tested, 0.29% active;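 active means activation above its plate's cutoff, the mean activation of the plate's test wells plus 3 SD, cut at about 12% in these data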;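 further: 0% = DMSO only wells and 100% = carbachol wells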
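Material: HEK293 cells stably carrying human TRPML3-YFP; compound dosing: single dose, 3 µM final nominal compound, 0.3% DMSO final; incubation: 1-h 37 °C dye load, 5-s basal, 120-s post-compound reads; technique: Fluo-8 intracellular calcium fluorescence, excitation 470-495 nm, emission 515-575 nm; read-out basis: percent activation from peak-to-basal fluorescence ratio, scaled between DMSO and carbachol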
Numbers without * were called inactive; / = not tested or not shown; ! = not active in a repeat. A selection: hits, their analogues and other compounds. The true share with any hit is near 2%.

SMILES	GPR7 antagonist	zfTRPN1 agonist	CRFR2-BP antag	CRFR2-BP ag	TRPML3 ag
CCC1(CC)C(=O)NC(=O)N(c2ccccc2)C1=O	/	/	10	1	/
COc1cc2c(cc1OC)C13CCN4CC5CCOC6CC(=O)N2C1C6C5CC43 (centres undefined)	/	/	-2	-1	/
COc1cc2c(cc1OC)[C@@H]1C(=O)c3ccc4c(c3O[C@@H]1CO2)C[C@H](C(C)C)O4	21*	5	9	11	3
CCOC(=O)C(O)(c1ccc(NC(=O)Oc2ccccc2)cc1)C(F)(F)F (centres undefined)	-2	0	-36	-2	0
CCCCC1(CCCC)C(=O)NC(=Nc2cccc(C)c2)NC1=O	-9	12	55*	89*	4
C[C@@H]1CN([C@H](C)CO)C(=O)CCCn2nncc2CO[C@@H]1CN(C)C(=O)Oc1ccc2ccccc2c1	/	/	-19	1	/
Cc1ccc(-n2c(O)c(/C=C/C=Nc3ccccc3)c(=O)[nH]c2=O)cc1	-3	2	-59	53*	2
CN(C)c1ccc(C(=O)N/N=C/C23CC[C@@H](O)CC2(O)CC[C@@H]2[C@@H]3CCC3(C)C(C4=CC(=O)OC4)CCC23O)cc1 (some centres undefined)	-17	1	54*	2	1
COc1ccc(CN(CCc2c[nH]c3ccccc23)Cc2ccc(OC)cc2)cc1	/	/	63*	1	/
COC(=O)C1=C(c2c(C)noc2C)C[C@@H]2CC[C@H]1N2C(=O)NCCNC(C)=O	/	/	6	-2	/
CCOc1ccc(-n2c(O)c(C=Nc3ccc(N(CC)CC)cc3)c(=O)[nH]c2=O)cc1	-11	1	-146	102*	1
COc1ccc(-n2c(O)c(/C=C/C=Nc3ccccc3)c(=O)[nH]c2=O)cc1	5	43*	-117	105*	27*
Cc1nc2cc(C(F)(F)F)ccc2n1C1CCN(Cc2nnnn2CCc2ccccc2)CC1	20*	4	-3	1	3
O=c1[nH]c(=O)n(-c2ccccc2)c(O)c1/C=C/C=Nc1ccccc1	-10	5	-51	28	3
Cc1ccc(/C=C2\C(=O)NC(=S)N(c3ccccc3F)C2=O)s1	-9	3	-65	0	1
COC(=O)C1=C(c2ccc(-c3ccccc3)c(F)c2)C[C@@H]2CC[C@H]1N2C(=O)NCCCOC(C)C	/	/	20	-4	/
O=C1NC(=O)N(c2ccccc2F)C(=O)/C1=C/c1ccc(Sc2nc3ccccc3[nH]2)o1	2	43*	-44	24	46*
Cc1cc(/C=C2\C(=O)NC(=O)N(c3cccc(Br)c3)C2=O)c(C)n1C	-9	0	-159	97*	0
C[N+](C)(C)CCOC(=O)CBr	/	/	16	-1	/
CCN(CC)S(=O)(=O)c1ccc(NN=C(C#N)C#N)cc1	-3	2	41	23	1
Cc1cc(C)n(-c2ccc(NN=C(C#N)C#N)cc2)n1	1	32*	38	53*	18*
O=C(CCCN1CCC2(CC1)C(=O)NCN2c1ccccc1)c1ccc(F)cc1	102*	53*	10	137*	50*
COC(=O)Cn1cc(/C=C2\C(=O)NC(=O)N(c3ccc(OC)cc3)C2=O)c2ccccc21	6	/	-55	81*	/
COc1cc2c(cc1OC)C1C(=O)c3ccc4c(c3OC1CO2)CC(C(C)C)O4 (centres undefined)	/	/	-17	2	/
CC(=O)Nc1cc(C(=O)N2CCC3(CC2)OCCO3)ccc1S(=O)(=O)c1ccc(C)cc1	-10	1	98*	-2	0
SMILES	GPR7 antagonist	zfTRPN1 agonist	CRFR2-BP antag	CRFR2-BP ag	TRPML3 ag
O=C1NC(=O)N(c2ccccc2)C(=O)/C1=C/c1ccc(Sc2ccccc2)o1	-7	2	-11	16	2
CCN(CC)c1ccc(N=Cc2c(O)n(Cc3ccccc3)c(=O)[nH]c2=O)cc1	-4	0	-193	190*!	0
N#CC(C#N)=NNc1ccc(-n2ccc(C(F)(F)F)n2)cc1	26*	27*	34	53*	23*
CCC(C)C1NC(=O)C(NC(=O)C(CC(C)C)N(C)C(=O)C2CCCN2C(=O)C(C)O)C(C)OC(=O)C(Cc2ccc(OC)cc2)N(C)C(=O)C2CCCN2C(=O)C(CC(C)C)NC(=O)[C@H](C)C(=O)[C@H](C(C)C)OC(=O)CC1O (some centres undefined)	/	/	27	5	/
CCN(CC)CCN=C(C)c1c(O)n(-c2ccccc2OC)c(=O)[nH]c1=O	-9	0	87*	5	1
COc1ccc(N2C(=O)NC(=O)/C(=C\c3cn(C)c4ccccc34)C2=O)cc1	13	/	-69	120*	/
C[C@@H]1C(=O)O[C@H]2[C@H](O)[C@]34[C@@H]5OC(=O)[C@]3(OC3OC(=O)[C@H](O)C34[C@H](C(C)(C)C)[C@@H]5O)[C@@]12O (some centres undefined)	/	/	-11	0	/
CC(=O)OCC[N+](C)(C)C	8	75*	-17	26	100*
CN(C)C1(CNC(=O)c2ccc(NS(=O)(=O)c3ccc(Cl)c(Cl)c3)cc2)CCCCC1	/	/	-22	-1	/
COc1ccc(Cn2c(O)c(/C=N/NC(=O)c3ccccc3)c(=O)[nH]c2=O)cc1	-5	1	55*	0	1
O=c1[nH]c(=O)n(C2CCCCC2)c(O)c1/C=C/C=Nc1ccccc1	-8	6	-130	112*	4
Cc1nc2cc(F)ccc2n1C1CCN(Cc2nnnn2CCc2ccccc2)CC1	-6	4	45	-2	3
O=P(/C(=N/O)N1CCOCC1)(N1CCOCC1)N1CCOCC1	-8	0	55*	-3	0
c1ccc(-c2ccc(-c3n(-c4ccccn4)c4ccccc4[n+]3-c3ccccn3)cc2)cc1	8	-2	32	1	-1
C[C@]12CCC(=O)C[C@@H]1CC[C@@H]1[C@@H]2CC[C@]2(C)[C@@H](O)CC[C@@H]12	/	/	-3	0	/
CC(C)[C@H]1C(=O)O[C@H](C(C)C)C(=O)N(C)[C@@H](C(C)C)C(=O)O[C@H](C(C)C)C(=O)N(C)[C@@H](C(C)C)C(=O)O[C@H](C(C)C)C(=O)N1C	-1	36*	31	39	20*
CCN(CC)c1ccc(N=Cc2c(O)n(-c3ccccc3)c(=O)[nH]c2=O)cc1	-7	1	-41	10	0
C=CCn1c(O)c(/C=C/C=Nc2ccccc2)c(=O)[nH]c1=O	-4	0	-37	31	2
CN1CC=C(c2c[nH]c3ccccc23)CC1	-10	2	-41	0	0
O=C1NC(=O)N(c2cccc(Cl)c2)C(=O)/C1=C\c1ccc(Sc2nc3ccccc3[nH]2)o1	-4	20*	-44	19	14*
ClCCN1CCSCC1	/	/	19	2	/
